Results taken from PMC5114201 (Drugs in R&D, 2016).
Ends that are not written are not given here.

Assays:
[1] = system: Caco-2 monolayer; conditions: cited from earlier work
[2] = Vital signs after single oral dose, phase I study; assay type: in vivo, human; conditions: 24 h post dose, healthy subjects, mean ± SD, n = 4
Method in brief: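 In cohorts of four drug and two placebo (sterile water) subjects, a single oral solution was taken at 08:00 after an overnight fast, followed by 200 ml water. Blood pressure, heart rate, pulse oximetry, temperature and breathing rate were recorded pre-dose and at 0.25–24 h post dose. Values were reported as mean ± SD (range) and compared against placebo.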

[3] = intravenously administered into rats; ref unpublished preclinical toxicological data; cited from earlier work
[4] = Urinalysis, phase I study; assay type: in vivo, human; conditions: healthy subjects, n = 4
Method in brief: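 Healthy volunteers were randomized within each dose cohort to oral drug solution in sterile water (four subjects) or sterile-water placebo (two subjects). They fasted from midnight, were dosed at 08:00 and had no food for 2 h afterwards. Urinalysis was done before dosing and 24 h after. Dipstick-type read-outs were compared with normal ranges or indications.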

[5] = Safety and tolerability; assay type: in vivo, human; conditions: healthy subjects, 12-lead ECG at 1, 3, 6 and 12 h post dose, all cohorts
Method in brief: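 Single-blind, randomized, placebo-controlled dose escalation in healthy adults. Each cohort of six had four on drug and two on sterile-water placebo. Drug was dissolved in sterile water and drunk standing, then 200 ml water, at 08:00 after fasting from midnight. A 12-lead ECG was taken pre-dose and at 1, 3, 6 and 12 h. Vital signs and clinical laboratory tests were also monitored.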

[6] = 0.08 mg/kg single oral dose, 0 h pre dose (baseline)
[7] = 0.08 mg/kg single oral dose, 24 h post dose
[8] = 0.7 mg/kg single oral dose, 0 h pre dose (baseline)
[9] = 0.7 mg/kg single oral dose, 24 h post dose

Sequence: RVYIHPFHL [DAA-I, Des-aspartate-angiotensin I]
- Transport across Caco-2 monolayer [1]: cross the Caco-2 monolayer via passive diffusion
- Blood pressure, diastolic ([2]; 0.08 mg/kg single oral dose): 68 ± 5 mmHg
- Blood pressure, systolic ([2]; 0.08 mg/kg single oral dose): 120 ± 4 mmHg
- Blood pressure, diastolic ([2]; 0.7 mg/kg single oral dose): 67 ± 7 mmHg
- Blood pressure, systolic ([2]; 0.7 mg/kg single oral dose): 114 ± 7 mmHg
- Time to degradation by plasma enzymes [3]: 2 to 5 min
- Urine bilirubin [4, 6]: Negative
- Urine glucose [4, 6]: Normal
- Urine haemoglobin [4, 6]: Negative
- Urine ketones [4, 6]: Negative
- Urine nitrite [4, 6]: Negative
- Urine protein [4, 6]: Negative
- Urine urobilinogen [4, 6]: Normal
- Urine bilirubin [4, 7]: Negative
- Urine glucose [4, 7]: Normal
- Urine haemoglobin [4, 7]: Negative
- Urine ketones [4, 7]: Negative
- Urine nitrite [4, 7]: Negative
- Urine protein [4, 7]: Negative
- Urine urobilinogen [4, 7]: Normal
- Urine bilirubin [4, 8]: Negative
- Urine glucose [4, 8]: normal
- Urine haemoglobin [4, 8]: Negative
- Urine ketones [4, 8]: Negative
- Urine nitrite [4, 8]: Negative
- Urine protein [4, 8]: Negative
- Urine urobilinogen [4, 8]: Normal
- Urine bilirubin [4, 9]: Negative
- Urine glucose [4, 9]: normal
- Urine haemoglobin [4, 9]: Negative
- Urine ketones [4, 9]: Negative
- Urine nitrite [4, 9]: Negative
- Urine protein [4, 9]: Negative
- Urine urobilinogen [4, 9]: Normal
- ECGs [5]: normal
